Compound activity: PubChem BioAssay, several laboratories
Hits are enriched below; roughly 5.6% of the tested compounds scored in any of these assays.
aDG glyco up – alpha-DG glycosylation activation. Pro5-aDG cells, alpha-DG glycosylation AlphaScreen (IIH6); 0% Pro5, 100% B10-LARGE cell signal. 360,000 compounds, 0.22% hits. activation, % at 10 µM;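 active = activation of at least 8% versus controls, or a plate z-score of at least 8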;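 also: Pro5 are CHO cells carrying HIG-tagged alpha-DG that lacks glycosylation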
UPR XBP1 act – adaptive UPR (XBP1) activation | activation, % at 20 µM | AID 463104 | CHO-XBP1 luciferase reporter, IRE1-XBP1 UPR activation, luminescence; percent of tunicamycin response, DMSO as zero | 330,000 compounds, 0.33% hits;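 active = versus positive control, 20 µM dose yields 30% or more activation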;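 also: 100% = tunicamycin at 10 µg/mL and 0% = DMSO only wells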
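Material – CHO cell line with stable XBP1 luciferase reporter · Buffer or medium – F12 plus 10% FBS · Compound – single point, 20 µM final compound, 1% DMSO · Schedule – 16-18 h cell attachment at 37 °C, then 6 h compound exposure · Signal – Steady-Glo luminescence read · Benchmarks – high control tunicamycin 10 µg/mL final, low control DMSO vehicle only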
MPTP inh – permeability transition pore inhibition; isolated mouse mitochondria, Ca2+ swelling absorbance, 30 min; 360,000 compounds, 1.4% hits; inhibition, % at 10 µM; AID 602449;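 active = inhibition of 50% or more, scaled per plate between neutral and stimulator controls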;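 also: 0% = DMSO wells given calcium and 100% = 1 mM EGTA wells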
UPR CHOP act – apoptotic UPR (CHOP) activation. CHO-CHOP luciferase reporter, luminescence; percent of tunicamycin response over DMSO baseline. activation, % at 10 µM. 330,000 compounds, 0.34% hits;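 active = at 10 µM dose, activation of 40% or more, normalized to positive control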;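 also: 100% = tunicamycin at 10 µg/mL and 0% = DMSO alone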
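measured by = luciferase luminescence | assay system = CHO-CHOP cells, stable luciferase reporter of PERK-eIF2a-CHOP signalling | amount = 500 reporter cells seeded per well | timing = 6 h compound exposure at 37 °C after overnight seeding | controls = positive tunicamycin 10 µg/mL, negative DMSO alone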
CHOP inh – inhibitors of CHOP induction in ER stress response | 220,000 compounds, 3.8% hits | CHO-K1 CHOP-promoter luciferase, tunicamycin-induced, 15-18 h | AID 2732 | inhibition, % at 10 µM;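 active = compounds that reduced the stress-induced luciferase reporter signal by more than about 70% of percent inhibition, limit read from the data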;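 also: 0% = tunicamycin plus vehicle and 100% = wells without tunicamycin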
GRIN3A LBD mod – modulators (binders) of human NR3A ligand-binding domain; 340,000 compounds, 2.5% hits; NR3A LBD differential scanning fluorimetry, Tm shift; 0% = protein alone, 100% = glycine-bound protein; AID 1259313; Tm shift relative to glycine control, % at 25 µM;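 active = melting temperature shift of at least 10% of the positive control shift, at one fixed dose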
An asterisk follows results filed as active; . = no result shown.

SMILES	aDG glyco up	UPR XBP1 act	MPTP inh	UPR CHOP act	CHOP inh	GRIN3A LBD mod
COc1ccc(C=CC(=O)c2cc(O)ccc2O)cc1	0	.	4	.	.	32*
Cc1ccc(Cl)cc1NC(=S)N1CCCCCC1	0	-3	1	1	.	2
CC/C(=N\NC(=O)c1ccc2c(c1)OCO2)C12CC3CC(CC(C3)C1)C2	0	1	1	1	77*	1
O=C(CC(SCCO)c1ccc([N+](=O)[O-])cc1)c1ccco1 (centres undefined)	0	-1	-1	1	.	40*
CSc1nc2ccccc2n1CC(=O)Nc1ccccc1	3	4	-3	-1	21	1
CN1CCC(N(C)C(=O)c2cc(=O)c3ccccc3o2)CC1	0	-1	-1	-2	8	0
Cc1ccc(N2C(=O)/C(=C/c3cccnc3)SC2=S)cc1	0	0	-1	1	76*	-1
Cc1ccc(S(=O)(=O)N(C)C[C@H]2OCc3cn(nn3)CCCC(=O)N([C@H](C)CO)C[C@@H]2C)cc1	0	.	-2	.	.	.
Cc1ccc(C)c(NC(=O)c2cc(-c3cc(C)c(C)cc3O)n[nH]2)c1	0	2	0	4	.	28*
CCCn1c(=O)c(C(=O)N/N=C/c2ccc(F)cc2)c(O)c2ccccc21	0	-4	0	-1	44	19*
CCN(CC)c1ccc2cc(S(=O)(=O)c3ccc(Cl)cc3)c(=O)oc2c1	2	-3	1	2	-8	-4
Clc1cccc(NCc2cn3cccnc3n2)c1	0	0	-3	2	10	11*
N#C/C(=C\c1cccs1)C(=O)c1ccccc1	0	-1	0	-1	-18	14*
COc1cc(OC)cc(C(=O)NC(=S)Nc2ccc(NC(=O)c3ccco3)cc2)c1	0	-2	0	1	-21	18*
COc1cc(/C=C2/CC/C(=C/c3ccc(O)c(OC)c3)C2=O)ccc1O	0	3	15	0	22	14*
CCOc1ccc(NC(=O)Nc2cc(C(C)C)ccc2C)cc1	1	-1	0	0	93*	.
Fc1ccc(NC(=S)NCCN2CCOCC2)cc1	0	0	-1	0	23	-1
O=C(O)c1cccc(Nc2nc3ccccc3nc2NS(=O)(=O)c2cccs2)c1	0	-4	0	-2	.	-3
CCN(CC)CCCNc1oc(-c2ccccc2[N+](=O)[O-])nc1C#N	0	-3	1	-1	-2	3
CC(CCOC1=NS(=O)(=O)c2ccccc21)NC(=O)C(=O)Nc1ccccc1 (centres undefined)	0	0	1	-1	-2	-4
CN1C(=O)N(CC(=O)Nc2ccc3c(c2)OCO3)C(=O)C12CCCCC2	0	.	0	.	.	.
Cc1sc(NC(=O)CSC2=NCCS2)nc1-c1ccccc1	0	2	-2	1	73*	-2
CCN(CCNC(=O)C1CCN(S(C)(=O)=O)CC1)c1ccccc1	0	-2	-1	-1	0	-1
CC(=O)n1cc(N(C(=O)CCl)c2ccc([N+](=O)[O-])cc2)c2ccccc21	0	-9	2	-8	106*	0
Brc1ccc(Nc2ncnc3[nH]ncc23)cc1	0	5	2	1	20	26*
SMILES	aDG glyco up	UPR XBP1 act	MPTP inh	UPR CHOP act	CHOP inh	GRIN3A LBD mod
O=C(CSc1nc2sc3c(c2c(=O)n1-c1ccccc1)CCCC3)NCc1ccco1	0	-1	-1	-1	84*	2
Cc1ccc(F)c(N=Cc2c(O)c3ccccc3oc2=O)c1	0	12	0	5	.	3
Cc1ccc(-c2noc(CNC(=O)COc3ccccc3C)n2)cc1	0	0	1	0	.	-2
O=S(=O)(/C=C/C=C/S(=O)(=O)c1ccccc1)c1ccccc1	0	.	-2	.	.	13*
COc1cc(/C=C2\SC(=O)N(c3cccc(Cl)c3)C2=O)cc([N+](=O)[O-])c1O	0	1	0	-1	105*	1
CCC(=O)c1ccc(OCc2ccccc2)c(OC)c1	0	3	2	2	36	11*
CCc1c(C)c(C#N)c2nc3ccccc3n2c1Cl	.	.	.	.	110*	.
Nc1n[nH]c(N)c1N=Nc1ccccc1F	0	3	0	2	.	32*
Cc1cccc(NC(=O)c2ccc(NS(=O)(=O)c3c(C)noc3C)cc2)c1	0	-1	1	-2	57	29*
c1ccc(Nc2nnc(SCc3cccc4ccccc34)s2)cc1	0	-3	2	0	3	11*
CC1=C(O)C(=O)C(C2=C(O)C(=O)C(C)=C(O)C2=O)=C(O)C1=O	0	.	-2	.	.	-5
CCC1CCCCN1C(=O)CCS(=O)(=O)c1ccccc1 (centres undefined)	0	-1	2	2	.	-1
O=C(O)/C=C/C(=O)NNc1ncnc2ccccc12	0	1	1	3	-3	0
COc1ccc(C(=O)COC(=O)CNS(=O)(=O)c2ccc(C)cc2)cc1	0	1	0	1	-13	-1
O=C(N/N=C/c1ccc([N+](=O)[O-])s1)c1ccccc1Br	5.6*	6	0	-1	15	-1
CC1(C)CC(=O)C(C(=O)CCCCC(=O)C2C(=O)CC(C)(C)CC2=O)C(=O)C1	0	8	1	0	27	2
Cc1cccc(NC(=O)CSc2nnc(NC(=O)CN3CCCCC3)s2)c1	.	-1	.	1	-14	.
NC(CO)c1csc(NC(=O)Nc2cccc(Cl)c2)n1 (centres undefined)	0	.	2	.	.	.
CCc1nc2ccc(C(=O)Nc3cccc(OC)c3)cn2c1N(CC)CCOC	0	.	1	.	.	.
COc1ccc(OC)c(/C=C/c2ccc3cccc(O)c3n2)c1	0	22	1	26	.	.
CS(=O)(=O)NCCCCNc1ccc(C(F)(F)F)cc1[N+](=O)[O-]	1	-2	1	0	7	3
O=c1c2ccccc2nc(/C=C/c2ccc(O)cc2)n1CCc1ccccc1	0	2	-15	0	74*	20*
CCCOc1ccc(/C=N/Nc2ccc(C(=O)O)cc2)c(OCCC)c1	0	.	1	.	-11	21*
O=c1[nH][nH]c(=O)c2nc(Nc3ccccc3)ncc12	0	.	-1	.	.	0
COc1cccc(CN(C(=O)Cc2c[nH]c3ccccc23)C(C(=O)NC2CCCCC2)c2ccc(C)o2)c1 (centres undefined)	0	-1	2	4	9	23*
